Assay results: ChEMBL document CHEMBL3297682, “Synthesis and anticancer activity of γ-(triazolyl ethylidene)butenolides and polyfunctional pyrrolinones” (Eur J Med Chem, 2014)
Activity calls are given as the source filed them. The rule behind the calls is not given here.

Assays:
PC-3 [1] = experiment: Antiproliferative activity against human PC3 cells after 24 hrs by MTT assay; format: functional, cell-based; conditions: PC-3, 24 h
Method in brief: (§1)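 1×10^4 cells/well seeded in DMEM with 10% FBS and antibiotic-antimycotic, grown 24 h at 37 °C under 5% CO2. Compounds diluted in phenol red-free DMEM with 2% FBS and given for 24 h, with vehicle control. MTT (5 mg/mL, 20 µL) added for 3 h. Formazan dissolved in DMSO, absorbance read at 570 nm. IC50 is the concentration giving 50% growth inhibition.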

HCT-116 [2] = experiment: Induction of cell cycle arrest in human HCT116 cells assessed as accumulation at subG1 phase at IC50 concentration measured after 24 hrs by propidium iodide staining based flow cytometry; format: functional
Method in brief: (§2)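 1×10^6 cells seeded in six-well plates and treated 24 h. Floating and trypsinized adherent cells pooled and fixed in 70% ethanol. Cells washed in PBS, then stained 30 min at room temperature in the dark with 30 µg/mL propidium iodide in PBS containing RNase A. DNA content measured by flow cytometry.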

U-937 [3] = experiment: Induction of cell cycle arrest in human U937 cells assessed as accumulation at subG1 phase at IC50 concentration measured after 24 hrs by propidium iodide staining based flow cytometry; format: functional; method in brief: as §2
MDA-MB-231 [4] = experiment: Induction of reactive oxygen species production in human MDA-MB-231 cells after 24 hrs by DCFH-DA dye based flow cytometry; format: functional, cell-based
Method in brief: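 MDA-MB-231 cells (1×10^6) seeded 24 h in six-well plates, then treated 24 h. Cells harvested, washed in PBS and fixed in absolute methanol. Cells resuspended in PBS with 15 µg/mL DCFH-DA for 30 min in the dark, then pelleted, taken up in PBS, and fluorescence read by flow cytometry.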

U-937 [5] = experiment: Antiproliferative activity against human U937 cells after 24 hrs by MTT assay; format: functional, cell-based; conditions: U-937, 24 h; method in brief: as §1
MDA-MB-231 [6] = experiment: Antiproliferative activity against human MDA-MB-231 cells after 24 hrs by MTT assay; format: functional, cell-based; conditions: MDA-MB-231, 24 h; method in brief: as §1
MDA-MB-231 [7] = experiment: Induction of cell cycle arrest in human MDA-MB-231 cells assessed as accumulation at subG1 phase at IC50 concentration measured after 24 hrs by propidium iodide staining based flow cytometry; format: functional; method in brief: as §2
MCF7 [8] = experiment: Antiproliferative activity against human MCF7 cells after 24 hrs by MTT assay; format: functional, cell-based; conditions: MCF7, 24 h; method in brief: as §1
HEK293 = experiment: Cytotoxicity against human HEK293 cells after 24 hrs by MTT assay; format: cell-based; conditions: HEK293, 24 h; method in brief: as §1
PC-3 [9] = experiment: Induction of cell cycle arrest in human PC3 cells assessed as accumulation at subG1 phase at IC50 concentration measured after 24 hrs by propidium iodide staining based flow cytometry; format: functional; method in brief: as §2
HCT-116 [10] = experiment: Antiproliferative activity against human HCT116 cells after 24 hrs by MTT assay; format: functional, cell-based; conditions: HCT-116, 24 h; method in brief: as §1
MCF7 [11] = experiment: Induction of cell cycle arrest in human MCF7 cells assessed as accumulation at subG1 phase at IC50 concentration measured after 24 hrs by propidium iodide staining based flow cytometry; format: functional; method in brief: as §2

Compound	IC50 (PC-3 [1]) [µM]	Activity (HCT-116 [2])	Activity (U-937 [3])	Activity (MDA-MB-231 [4])	IC50 (U-937 [5]) [µM]	IC50 (MDA-MB-231 [6]) [µM]	Activity (MDA-MB-231 [7])	IC50 (MCF7 [8]) [µM]	IC50 (HEK293) [µM]	Activity (PC-3 [9])	IC50 (HCT-116 [10]) [µM]	Activity (MCF7 [11])
COC1=C(OC)C(O)(CCn2cc(-c3ccccc3)nn2)NC1=O (centres undefined)	35.3	Active	Active	Active	20.3	18.3	Active	22.6	62	Active	46.3	Active
CCCCCCCCN1C(=O)C(OCc2ccccc2)=C(OCc2ccccc2)C1(O)CCn1cc(-c2ccccn2)nn1 (centres undefined)	80.3				84.2	> 100		24.3	> 100		> 100	
CCCc1cn(CCC2(O)C(OCc3ccccc3)=C(OCc3ccccc3)C(=O)N2CCC)nn1 (centres undefined)	35				> 100	> 100		> 100	90		> 100	
CC/C(=C(\c1ccccc1)c1ccc(OCCN(C)C)cc1)c1ccccc1 [TAMOXIFEN]	7					14		6	50			
CCCCCCc1cn(C/C=C2\OC(=O)C(OC)=C2OC)nn1	> 100				> 100	74.7		> 100	> 100		> 100	
CCCCCc1cn(C/C=C2\OC(=O)C(OCc3ccccc3)=C2OCc2ccccc2)nn1	> 100				> 100	> 100		> 100	> 100		> 100	
COC1=C(OC)/C(=C/Cn2cc(-c3ccc(C(C)(C)C)cc3)nn2)OC1=O	> 100				30	> 100		> 100	> 100		> 100	
COC1=C(OC)/C(=C/Cn2cc(-c3ccccc3)nn2)OC1=O	> 100				> 100	> 100		> 100	> 100		> 100	
Cc1ccc(-c2cn(C/C=C3\OC(=O)C(OCc4ccccc4)=C3OCc3ccccc3)nn2)cc1	> 100				> 100	> 100		> 100	> 100		> 100	
Cc1ccc(-c2cn(CCC3(O)NC(=O)C(OCc4ccccc4)=C3OCc3ccccc3)nn2)cc1 (centres undefined)	84.2				54	82.2		24	45		74.3	
O=C1O/C(=C\Cn2cc(Cc3ccccc3)nn2)C(OCc2ccccc2)=C1OCc1ccccc1	71.3			Active	> 100	29.2		40	70		83.1	
O=C1O/C(=C\Cn2cc(-c3ccccn3)nn2)C(OCc2ccccc2)=C1OCc1ccccc1	> 100				70.2	> 100		> 100	> 100		> 100	
COC1=C(OC)/C(=C/Cn2cc(-c3ccccn3)nn2)OC1=O	> 100				> 100	> 100		> 100	> 100		> 100	
O=C1NC(O)(CCn2cc(Cc3ccccc3)nn2)C(OCc2ccccc2)=C1OCc1ccccc1 (centres undefined)	> 100				> 100	> 100		39.2	86		51.2	
CC(C)(C)c1ccc(-c2cn(C/C=C3\OC(=O)C(OCc4ccccc4)=C3OCc3ccccc3)nn2)cc1	> 100				> 100	51.2		> 100	> 100		> 100	
CCCCc1cn(C/C=C2\OC(=O)C(OCc3ccccc3)=C2OCc2ccccc2)nn1	> 100				> 100	> 100		> 100	> 100		64.3	

Compound	IC50 (PC-3 [1]) [µM]	Activity (HCT-116 [2])	Activity (U-937 [3])	Activity (MDA-MB-231 [4])	IC50 (U-937 [5]) [µM]	IC50 (MDA-MB-231 [6]) [µM]	Activity (MDA-MB-231 [7])	IC50 (MCF7 [8]) [µM]	IC50 (HEK293) [µM]	Activity (PC-3 [9])	IC50 (HCT-116 [10]) [µM]	Activity (MCF7 [11])
COC1=C(OC)/C(=C/Cn2cc(CO)nn2)OC1=O	> 100				> 100	> 100		35	> 100		> 100	
COC1=C(OC)/C(=C/Cn2cc(CCCCO)nn2)OC1=O	> 100				> 100	87.5		35	> 100		> 100	
CCCc1cn(C/C=C2/C(OCc3ccccc3)=C(OCc3ccccc3)C(=O)N2CCC)nn1	> 100				80.5	> 100		66.8	82		> 100	
CCCc1cn(C/C=C2\OC(=O)C(OCc3ccccc3)=C2OCc2ccccc2)nn1	> 100				> 100	> 100		> 100	> 100		> 100	
O=C1O/C(=C\Cn2cc(C3=CCCCC3)nn2)C(OCc2ccccc2)=C1OCc1ccccc1	55.6				> 100	> 100		> 100	> 100		> 100	
O=C1O/C(=C\Cn2cc(CCCCO)nn2)C(OCc2ccccc2)=C1OCc1ccccc1	> 100				> 100	> 100		53.6	> 100		> 100	
O=C1O/C(=C\Cn2cc(C3CC3)nn2)C(OCc2ccccc2)=C1OCc1ccccc1	> 100				> 100	> 100		> 100	> 100		> 100	
O=C1NC(O)(CCn2cc(-c3ccccc3)nn2)C(OCc2ccccc2)=C1OCc1ccccc1 (centres undefined)	> 100	Active	Active	Active	21.5	21.1	Active	20.5	> 100	Active	53.4	Active
COC1=C(OC)/C(=C/Cn2cc(Cc3ccccc3)nn2)OC1=O	> 100				> 100	> 100		> 100	> 100		> 100	
CC(C)(C)c1ccc(-c2cn(CCC3(O)C(OCc4ccccc4)=C(OCc4ccccc4)C(=O)N3CCc3ccccc3)nn2)cc1 (centres undefined)	65.5				60.2	> 100		32	71		> 100	
CCCCCC(O)c1cn(C/C=C2\OC(=O)C(OC)=C2OC)nn1 (centres undefined)	> 100				> 100	35.5		> 100	80		> 100	
O=C1O/C(=C\Cn2cc(-c3ccccc3)nn2)C(OCc2ccccc2)=C1OCc1ccccc1	> 100				> 100	44		> 100	> 100		> 100	
COC1=C(OC)/C(=C/Cn2cc(C3CC3)nn2)OC1=O	> 100				> 100	> 100		> 100	> 100		> 100	
CC(C)(C)c1ccc(-c2cn(CCC3(O)NC(=O)C(OCc4ccccc4)=C3OCc3ccccc3)nn2)cc1 (centres undefined)	43				56.5	> 100		25.1	> 100		> 100	
CCCCCCCCN1C(=O)C(OCc2ccccc2)=C(OCc2ccccc2)/C1=C/Cn1cc(-c2ccccn2)nn1	> 100				90.2	> 100		46.2	83		> 100	
O=C1NC(O)(CCn2cc(C3=CCCCC3)nn2)C(OCc2ccccc2)=C1OCc1ccccc1 (centres undefined)	67.2			Active	> 100	13.1		> 100	70		> 100	
